# Reference: ChEMBL document CHEMBL1121739, “Inhibition of human acrosin by monosaccharides and related compounds: structure-activity relationships” (J Med Chem, 1981)
# Target: Acrosin (Homo sapiens) (UniProt P10323)
# Assay: Compound was tested for inhibition of Human acrosin by ketohexoses
# Conditions: concentration not given here
# Outline: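 Purified human α-acrosin from acetic acid extracts of frozen sperm, run through Sephadex G-150 and CM-cellulose. Sugars at 200 mM were preincubated with the enzyme for 5 min at ambient temperature in 50 mM sodium phosphate, pH 7.5. Reaction started with 5×10^-5 M BAEE or 3×10^-4 M BAPA; hydrolysis followed at 253 nm. Percent inhibition versus inhibitor-free control, mean ± SE of 3–6 determinations.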
# Sequence of Acrosin (Homo sapiens) (P10323 20-42 limits assumed): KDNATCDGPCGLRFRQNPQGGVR
# Sequence of Acrosin (Homo sapiens) (P10323 43-343 limits assumed): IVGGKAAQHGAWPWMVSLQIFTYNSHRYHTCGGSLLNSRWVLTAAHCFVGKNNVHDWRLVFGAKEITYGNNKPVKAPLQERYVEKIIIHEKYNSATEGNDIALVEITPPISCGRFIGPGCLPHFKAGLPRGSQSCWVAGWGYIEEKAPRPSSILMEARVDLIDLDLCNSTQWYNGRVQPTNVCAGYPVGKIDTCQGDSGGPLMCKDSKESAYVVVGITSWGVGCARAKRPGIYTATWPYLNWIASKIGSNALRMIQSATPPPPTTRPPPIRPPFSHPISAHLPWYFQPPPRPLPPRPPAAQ
row,Structure (SMILES),inhibition [%]
1,O=C(CO)[C@@H](O)[C@H](O)[C@H](O)CO,66
2,O=P(O)(O)OC[C@H]1O[C@](O)(CO)[C@@H](O)[C@@H]1O,32
3,O=C(CO)C(O)C(O)C(O)CO (centres undefined),18
4,OCC1(O)OCC(O)C(O)C1O (centres undefined),58

# Target: Acrosin (Homo sapiens) (UniProt P10323)
# Assay: Compound was tested for inhibition of Human acrosin by ketoses
# Conditions: concentration not given here
# Outline: (§1)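 Homologous aldoses or ketoses of different carbon chain lengths were each tested at 100 mM against purified human α-acrosin. The enzyme was preincubated with sugar for 5 min at ambient temperature, pH 7.5, with 3×10^-4 M BAPA as substrate and hydrolysis read spectrophotometrically at 253 nm. Results are % inhibition of control activity, as mean ± SE with n given.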
row,Structure (SMILES),inhibition [%]
1,OC[C@H]1OC(O)(CO)[C@@H](O)[C@@H](O)[C@@H]1O (some centres undefined),41
2,O=C(CO)[C@@H](O)[C@H](O)[C@H](O)CO,47

# Further lines, results first:
row,inhibition [%],Structure (SMILES)
1,38,O=C(CO)C(O)C(O)CO (centres undefined)
2,15,O=C(CO)CO

# Target: Acrosin (Homo sapiens) (UniProt P10323)
# Assay: Compound was tested for inhibition of Human acrosin by phosphorylated monosaccharides
# Parameters: concentration or dose not given beside the values
# Conditions: concentration not given here
# Outline: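 Phosphorylated sugars, as barium salts in the D configuration, were tested at 100 mM, limited by solubility; the parent sugars were also run at 100 mM. Each was preincubated 5 min with purified human α-acrosin before adding BAEE or BAPA. The spectrophotometric 253 nm assay measured % inhibition relative to a no-inhibitor control.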
row,Structure (SMILES),inhibition [%]
1,O=P(O)(O)OC1O[C@H](CO)[C@H](O)[C@H](O)[C@H]1O (some centres undefined),3
2,OC[C@H]1O[C@H](O)[C@H](O)[C@@H]1O,45
3,O=C(CO)[C@@H](O)[C@H](O)[C@H](O)CO,46
4,O=P(O)(O)OC[C@H]1O[C@](O)(CO)[C@@H](O)[C@@H]1O,7
5,O=P(O)(O)OC[C@@]1(O)O[C@H](CO)[C@@H](O)[C@@H]1O,9
6,O=P(O)(O)OC[C@H]1OC(O)[C@H](O)[C@@H](O)[C@H]1O (some centres undefined),10
7,O=P(O)(O)OC[C@H]1OC(O)(COP(=O)(O)O)[C@@H](O)[C@@H]1O (some centres undefined),18

# The next lines start with the values.
row,inhibition [%],Structure (SMILES)
1,0,O=C[C@H](O)[C@@H](O)[C@@H](O)[C@H](O)CO
2,15,O=P(O)(O)OC[C@H]1O[C@H](O)[C@H](O)[C@@H]1O

# Target: Acrosin (Homo sapiens) (UniProt P10323)
# Assay: Compound was tested for inhibition of Human acrosin by aldoses
# Conditions: not given
# Outline: as §1
row,inhibition [%],Structure (SMILES)
1,36,OC1OC[C@@H](O)[C@@H](O)[C@@H]1O (some centres undefined)
2,48,OC[C@H]1OC(O)[C@@H](O)[C@@H](O)[C@@H]1O (some centres undefined)
3,40,O=CC(O)C(O)CO (centres undefined)

# Target: Acrosin (Homo sapiens) (UniProt P10323)
# Assay: Compound was tested for inhibition of Human acrosin by polyols
# Conditions: concentration not given here
row,inhibition [%],Structure (SMILES)
1,29,OC[C@@H](O)[C@@H](O)[C@H](O)[C@H](O)CO
2,28,OCC(O)CO
3,30,O[C@H]1[C@H](O)[C@@H](O)[C@H](O)[C@@H](O)[C@H]1O
4,38,OC[C@@H](O)[C@@H](O)[C@H](O)[C@@H](O)CO

# Target: Acrosin (Homo sapiens) (UniProt P10323)
# Assay: Compound was tested for inhibition of Human acrosin by aldohexoses
# Parameters: concentration or dose not given beside the values
# Conditions: concentration not given here
# Outline: (§2)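 Purified human α-acrosin (acetic acid extract of frozen sperm, then Sephadex G-150 and CM-cellulose). Sugar at 200 mM was preincubated with enzyme for 5 min at ambient temperature in 50 mM sodium phosphate, pH 7.5. The reaction was started with 5×10^-5 M BAEE or 3×10^-4 M BAPA and followed at 253 nm. Results are % inhibition of the no-inhibitor control rate, as mean ± SE.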
row,Structure (SMILES),inhibition [%]
1,OC[C@@H]1OC(O)[C@@H](O)[C@H](O)[C@H]1O (some centres undefined),0
2,OC[C@H]1OC(O)[C@H](O)[C@@H](O)[C@@H]1O (some centres undefined),28
3,OC[C@H]1OC(O)[C@@H](O)[C@@H](O)[C@@H]1O (some centres undefined),60
4,OC[C@H]1O[C@@H](O)[C@H](O)[C@@H](O)[C@H]1O (stereo in doubt; form 2),12
5,OC[C@H]1O[C@@H](O)[C@H](O)[C@@H](O)[C@H]1O (stereo in doubt; form 1),34
6,OC[C@H]1OC(O)[C@H](O)[C@H](O)[C@H]1O (some centres undefined),0

# The next lines start with the values.
row,inhibition [%],Structure (SMILES)
1,62,C[C@H]1OC(O)[C@H](O)[C@@H](O)[C@H]1O (some centres undefined)
2,20,C[C@H](O)[C@@H](O)[C@@H](O)[C@H](O)C=O

# Target: Acrosin (Homo sapiens) (UniProt P10323)
# Assay: Compound was tested for inhibition of Human acrosin by aldopentoses
# Parameters: concentration or dose not given beside the values
# Conditions: concentration not given here
# Outline: as §2
row,Structure (SMILES),inhibition [%]
1,O[C@@H]1[C@H](O)[C@@H](O)OC[C@H]1O (stereo in doubt; form 2),35
2,OC1OC[C@@H](O)[C@@H](O)[C@@H]1O (some centres undefined),50
3,O[C@@H]1[C@H](O)[C@@H](O)OC[C@H]1O (stereo in doubt; form 1),50
4,OC[C@H]1O[C@H](O)[C@H](O)[C@@H]1O,65
5,OC1OC[C@H](O)[C@@H](O)[C@@H]1O (some centres undefined),40

# The remaining lines, values ahead:
row,inhibition [%],Structure (SMILES)
1,65,OC1OC[C@H](O)[C@H](O)[C@H]1O (some centres undefined)
2,37,O=C[C@H](O)[C@@H](O)[C@H](O)CO
